Assay results: ChEMBL document CHEMBL5260843 (J Med Chem, 2019)
Active and inactive are the calls of the source. The rule behind the calls is not given here.

Legend:
[1] = Metabolic stability in dog liver microsomes assessed as intrinsic clearance; format: ADME, Canis lupus familiaris, Microsome; settings: read-out: CLH
[2] = target: T1, Cullin-5 (Homo sapiens) (UniProt Q93034); assay: Inhibition of cullin5 neddylation in human KYSE-70 cells at 0.3 to 10 uM incubated for 24 hrs by Western blot analysis; format: cell-based; settings: KYSE-70 cell line, dose 0.3-10 µM
T1 sequence (whole entry): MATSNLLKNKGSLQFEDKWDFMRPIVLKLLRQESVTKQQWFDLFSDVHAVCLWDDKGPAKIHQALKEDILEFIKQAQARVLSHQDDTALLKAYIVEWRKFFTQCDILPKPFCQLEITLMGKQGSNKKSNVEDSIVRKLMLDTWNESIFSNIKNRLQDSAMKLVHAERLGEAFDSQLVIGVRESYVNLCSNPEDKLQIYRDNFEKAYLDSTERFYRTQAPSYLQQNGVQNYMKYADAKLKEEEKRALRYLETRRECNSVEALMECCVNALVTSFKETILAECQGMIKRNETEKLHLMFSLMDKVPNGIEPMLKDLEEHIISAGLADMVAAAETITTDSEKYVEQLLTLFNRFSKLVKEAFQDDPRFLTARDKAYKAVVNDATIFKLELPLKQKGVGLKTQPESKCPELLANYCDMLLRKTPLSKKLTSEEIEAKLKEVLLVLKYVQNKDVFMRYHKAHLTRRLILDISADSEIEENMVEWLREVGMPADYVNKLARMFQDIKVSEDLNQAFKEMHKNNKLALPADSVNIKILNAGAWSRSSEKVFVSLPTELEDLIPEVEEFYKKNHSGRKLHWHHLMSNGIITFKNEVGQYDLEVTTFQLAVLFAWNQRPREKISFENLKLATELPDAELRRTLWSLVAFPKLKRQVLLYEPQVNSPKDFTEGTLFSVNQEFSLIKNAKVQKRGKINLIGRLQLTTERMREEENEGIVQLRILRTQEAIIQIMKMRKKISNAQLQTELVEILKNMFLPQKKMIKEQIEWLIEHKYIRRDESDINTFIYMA
Procedure, shortened: (§1)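 Cells in 6-well plates were exposed to compound for 24 h. MGC-803 were grown in DMEM and KYSE70 in RPMI 1640, both with 10% FBS at 37 °C and 5% CO2. Lysates were made in RIPA with protease inhibitors and quantified by BCA. 30 μg protein was run on 8% SDS-PAGE and blotted to nitrocellulose. Primary antibodies were applied overnight at 4 °C, then HRP secondaries, with ECL and film detection. GAPDH was the loading control. Run three times.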

[3] = target: Cullin-4B (Homo sapiens) (UniProt Q13620); assay: Inhibition of cullin4B neddylation in human KYSE-70 cells at 0.3 to 10 uM incubated for 24 hrs by Western blot analysis; format: cell-based; settings: KYSE-70 cell line, dose 0.3-10 µM; procedure, shortened: as §1
Sequence of Cullin-4B (Homo sapiens) (Q13620 whole entry): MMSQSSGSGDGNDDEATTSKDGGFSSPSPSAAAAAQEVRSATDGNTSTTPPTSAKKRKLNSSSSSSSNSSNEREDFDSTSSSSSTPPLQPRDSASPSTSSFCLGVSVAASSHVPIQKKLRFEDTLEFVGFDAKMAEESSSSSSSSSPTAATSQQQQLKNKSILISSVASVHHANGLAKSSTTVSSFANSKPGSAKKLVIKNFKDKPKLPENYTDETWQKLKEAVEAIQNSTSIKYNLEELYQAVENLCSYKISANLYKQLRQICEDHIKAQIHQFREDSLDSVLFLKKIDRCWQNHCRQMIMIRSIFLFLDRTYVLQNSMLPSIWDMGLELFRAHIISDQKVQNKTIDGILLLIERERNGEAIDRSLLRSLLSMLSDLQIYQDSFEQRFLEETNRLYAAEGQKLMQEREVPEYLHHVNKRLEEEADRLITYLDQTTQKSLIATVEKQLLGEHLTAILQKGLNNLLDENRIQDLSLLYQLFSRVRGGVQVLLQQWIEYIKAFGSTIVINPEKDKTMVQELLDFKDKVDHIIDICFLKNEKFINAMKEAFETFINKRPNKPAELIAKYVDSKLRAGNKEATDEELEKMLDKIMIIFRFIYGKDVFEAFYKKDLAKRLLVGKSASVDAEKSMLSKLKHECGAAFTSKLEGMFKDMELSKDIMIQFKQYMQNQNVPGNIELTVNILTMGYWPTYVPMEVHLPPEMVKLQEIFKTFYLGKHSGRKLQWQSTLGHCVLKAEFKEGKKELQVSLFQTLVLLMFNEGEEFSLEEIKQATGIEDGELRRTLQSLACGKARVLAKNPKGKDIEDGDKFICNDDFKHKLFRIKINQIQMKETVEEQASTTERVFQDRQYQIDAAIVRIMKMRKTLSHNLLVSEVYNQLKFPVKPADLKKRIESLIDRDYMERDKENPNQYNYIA

[4] = tested on: KYSE-70 cell line; assay: Inhibition of cullin3 neddylation in human KYSE-70 cells incubated for 24 hrs by Western blot analysis; format: cell-based; settings: dose 0.3-10 µM; procedure, shortened: as §1
[5] = target: T1, Cullin-5 (Homo sapiens); assay: Inhibition of cullin5 neddylation in UBC/DCN1 overactivated human MGC-803 cells at 0.3 to 10 uM incubated for 24 hrs by Western blot analysis; format: cell-based; settings: dose 0.3-10 µM; procedure, shortened: as §1
[6] = target: CDK9/cyclin T1 (Homo sapiens) (UniProt O60563+P50750); assay: Inhibition of C-terminal His6 tagged full length recombinant human CDK9/full length human Cyclin T1 expressed in baculovirus infected Sf21 cells using 5-FAM-ACSYSPTSPSYSPTSPSYSPTSPSKK as substrate at 10 uM incubated for 60 mins in presence of ATP relative to control
Procedure, shortened: (§2)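 CDK/cyclin complexes were assayed with 3 μM 5-FAM peptide substrate. ATP was 20 μM for CDK1, 30 μM for CDK2, 280 μM for CDK4, 800 μM for CDK6 and 10 μM for CDK9. Buffer was 50 mM HEPES pH 7.5, 0.0015% Brij-35, 10 mM MgCl2 and 2 mM DTT. Reactions ran 60 min at 28 °C and were stopped with EDTA. Caliper conversion values were converted to % inhibition.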

[7] = target: Cyclin-dependent kinase 1/cyclin B (Homo sapiens) (UniProt P06493+P14635+Q8WWL7+O95067); assay: Inhibition of C-terminal His6 tagged human full length CDK1/N-terminal GST-tagged human full length Cyclin B expressed in baculovirus infected Sf21 cells using 5-FAM-QSPKKG-CONH2 as substrate at 10 uM incubated for 60 mins in presence of ATP relative to control; procedure, shortened: as §2
[8] = target: Tyrosine-protein kinase BTK (Homo sapiens) (UniProt Q06187); assay: Inhibition of N-terminal GST-tagged full length human BTK (2 to 659 residues) expressed in Sf21 insect cells using 5-FAM-EAIYAAPFAKKK as substrate at 10 uM incubated for 60 mins relative to control
Sequence of Tyrosine-protein kinase BTK (Homo sapiens) (Q06187 whole entry, the tested form may be a part): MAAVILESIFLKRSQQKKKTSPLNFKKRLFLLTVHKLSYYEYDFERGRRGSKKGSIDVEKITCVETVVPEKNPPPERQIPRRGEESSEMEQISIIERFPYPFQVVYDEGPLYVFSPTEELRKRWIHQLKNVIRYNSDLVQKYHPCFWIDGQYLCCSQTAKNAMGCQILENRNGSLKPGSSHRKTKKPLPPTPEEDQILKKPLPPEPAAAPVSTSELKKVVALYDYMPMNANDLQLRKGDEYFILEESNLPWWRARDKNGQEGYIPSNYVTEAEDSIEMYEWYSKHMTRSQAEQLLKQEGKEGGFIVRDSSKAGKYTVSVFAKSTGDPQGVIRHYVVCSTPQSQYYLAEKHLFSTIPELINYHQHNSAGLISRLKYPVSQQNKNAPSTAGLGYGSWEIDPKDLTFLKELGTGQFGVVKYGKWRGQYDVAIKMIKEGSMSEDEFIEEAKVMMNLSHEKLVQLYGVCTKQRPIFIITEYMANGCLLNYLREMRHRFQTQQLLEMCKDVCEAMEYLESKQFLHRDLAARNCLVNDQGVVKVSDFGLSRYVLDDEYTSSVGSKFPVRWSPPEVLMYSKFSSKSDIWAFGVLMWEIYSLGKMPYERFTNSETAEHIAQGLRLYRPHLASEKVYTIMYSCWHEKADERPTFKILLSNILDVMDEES
Procedure, shortened: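 Mobility-shift kinase assay with BTK at 5 nM, 3 μM 5-FAM peptide and 90 μM ATP. Buffer was 50 mM HEPES pH 7.5, 0.0015% Brij-35, 10 mM MgCl2 and 2 mM DTT. Reactions ran 60 min at 28 °C and were stopped with EDTA. Substrate conversion was read on Caliper and converted to % inhibition.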

[9] = tested on: MGC-803; assay: Upregulation of NRF2 protein expression in human MGC-803 cells incubated for 24 hrs by Western blot analysis; format: functional, cell-based; settings: dose 1-10 µM
Procedure, shortened: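 Cells were grown at 37 °C in 5% CO2 with 10% FBS, MGC-803 in DMEM and KYSE70 in RPMI 1640. They were exposed to the indicated compound concentrations for 24 h, then lysed in RIPA with protease inhibitors and quantified by BCA. 30 μg of protein was run on 8% SDS-PAGE and blotted to nitrocellulose. Primary antibody was applied overnight at 4 °C, with HRP secondary and ECL film detection. GAPDH served as the loading control; the experiment was done three times.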

For `Cc1cc(Sc2nnnn2CCN(C)C)n2nc(SCc3ccc(Cl)cc3)nc2n1.Cl`, the CLint scaled [1] was 691 mL/min/kg, the inhibition [2] was “inactive” and the inhibition [3] was “inactive”. For the same compound, the inhibition [4] was “Dose-Dependent Effect”, the inhibition [5] was “inactive” and the inhibition [6] was -8.4%. The inhibition [7] was 9.6%, the inhibition [8] was 13.6% and the Activity [9] was “Dose-Dependent Effect”.
